The source of these data is ChEMBL document CHEMBL1671686, “Carbapenem-resistant KPC-2-producing Escherichia coli in a Tel Aviv Medical Center, 2005 to 2008” (2010).

Common to all, as to type: functional
Experiment [1] has as its system Escherichia coli. Put plainly: Antimicrobial activity against Escherichia coli DH10B by vitek-2 method. To be noted: K-12 DH10B. Put shortly:
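Plasmid-free recipient E. coli DH10B, used as the host for electroporation transformants, was tested for susceptibility on the automated Vitek-2 system.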

Experiment [2] has as its system Escherichia coli. Nature of the experiment: Antimicrobial activity against Escherichia coli isolate 360 expressing beta-lactamase KPC2, CTX-M-15, OXA-9, TEM and PFGE cluster 1 isolated from urine of patient by vitek-2 method. To be noted: isolate 360, Urine.
Experiment [3] has as its system Escherichia coli. Put plainly: Antimicrobial activity against Escherichia coli isolate 329T expressing beta-lactamase KPC2 and PFGE cluster 2 isolated from blood of patient by vitek-2 method.
In experiment [4] the test system is Escherichia coli. Put plainly: Antimicrobial activity against Escherichia coli isolate 1679 expressing beta-lactamase KPC2, SHV-12, TEM and PFGE cluster 6 isolated from peritoneal fluid of patient by vitek-2 method.
Experiment [5] has as its system Escherichia coli. Put plainly: Antimicrobial activity against Escherichia coli isolate 540 expressing beta-lactamase KPC2, TEM and PFGE cluster 4 isolated from synovial fluid of patient by vitek-2 method.
The subject of experiment [6] is Escherichia coli. Put plainly: Antimicrobial activity against Escherichia coli isolate 339 expressing beta-lactamase KPC2, TEM and PFGE cluster 5 isolated from peritoneal fluid of patient by vitek-2 method.
Experiment [7] deals with Escherichia coli. Nature of the experiment: Antimicrobial activity against Escherichia coli isolate 386 expressing beta-lactamase KPC2, CTX-M-15, OXA-9, TEM and PFGE cluster 1 isolated from wound of patient by vitek-2 method.
Experiment [8] deals with Escherichia coli. Put plainly: Antimicrobial activity against Escherichia coli isolate 543T expressing beta-lactamase KPC2 and PFGE cluster 4 isolated from synovial fluid of patient by vitek-2 method.
Experiment [9] concerns Escherichia coli. Nature of the experiment: Antimicrobial activity against Escherichia coli isolate 544 expressing beta-lactamase KPC2, TEM and PFGE cluster 4 isolated from abscess of patient by vitek-2 method.
For experiment [10], the system named is Escherichia coli. Put plainly: Antimicrobial activity against Escherichia coli isolate 543 expressing beta-lactamase KPC2, CTX-M-15, TEM and PFGE cluster 4 isolated from synovial fluid of patient by vitek-2 method.
Experiment [11] has as its system Escherichia coli. Put plainly: Antimicrobial activity against Escherichia coli isolate 339T expressing beta-lactamase KPC2 and PFGE cluster 5 isolated from peritoneal fluid of patient by vitek-2 method.
Experiment [12] concerns Escherichia coli. Put plainly: Antimicrobial activity against Escherichia coli isolate 157 expressing beta-lactamase KPC2, CTX-M-15, TEM and PFGE cluster 3 isolated from urine of patient by vitek-2 method. To be noted: isolate 157, Urine.
Experiment [13] concerns Escherichia coli. Nature of the experiment: Antimicrobial activity against Escherichia coli isolate 386T expressing beta-lactamase KPC2, OXA-9 and PFGE cluster 1 isolated from wound of patient by vitek-2 method.
The subject of experiment [14] is Escherichia coli. Put plainly: Antimicrobial activity against Escherichia coli isolate 157T expressing beta-lactamase KPC2 and PFGE cluster 3 isolated from urine of patient by vitek-2 method.
Experiment [15] deals with Escherichia coli. Put plainly: Antimicrobial activity against Escherichia coli isolate 547T expressing beta-lactamase KPC2 and PFGE cluster 4 isolated from blood of patient by vitek-2 method.
The test system of experiment [16] is Escherichia coli. Put plainly: Antimicrobial activity against Escherichia coli isolate 547 expressing beta-lactamase KPC2, TEM and PFGE cluster 4 isolated from blood of patient by vitek-2 method.
Experiment [17] relates to Escherichia coli. Put plainly: Antimicrobial activity against Escherichia coli isolate 1679T expressing beta-lactamase KPC2, TEM and PFGE cluster 6 isolated from peritoneal fluid of patient by vitek-2 method.
Experiment [18] has as its system Escherichia coli. Put plainly: Antimicrobial activity against Escherichia coli isolate 329 expressing beta-lactamase KPC2, CTX-M-2, TEM and PFGE cluster 2 isolated from blood of patient by vitek-2 method.
For experiment [19], the system named is Escherichia coli. Put plainly: Antimicrobial activity against Escherichia coli isolate 360T expressing beta-lactamase KPC2, OXA-9 and PFGE cluster 1 isolated from urine of patient by vitek-2 method.

In brackets after ≈: the same amount, converted by molar mass.

By MIC is commonly meant the smallest concentration in the dilution series that meets the test's criterion for growth inhibition. Read a low MIC as a more susceptible organism. Regarding `CO/N=C(\C(=O)N[C@@H]1C(=O)N2C(C(=O)[O-])=C(C[N+]3(C)CCCC3)CS[C@H]12)c1csc(N)n1`, in experiment [1], inhibition of growth (MIC) required 0.125 µg/mL (≈ 0.26 µM).

For the compound `C[C@H]1COc2c(N3CCN(C)CC3)c(F)cc3c(=O)c(C(=O)O)cn1c23.C[C@H]1COc2c(N3CCN(C)CC3)c(F)cc3c(=O)c(C(=O)O)cn1c23.O` [LEVOFLOXACIN], the MIC is over 8 µg/mL in experiment [2]; under 0.25 µg/mL in [3]; over 8 µg/mL in experiment [4]; over 8 µg/mL in experiment [5]; under 0.25 µg/mL in [1]; over 8 µg/mL in [6]. The MIC in [7] was over 8 µg/mL; in [8], under 0.25 µg/mL; in [9] it was over 8 µg/mL; in [10], over 8 µg/mL; in experiment [11] it was under 0.25 µg/mL; in experiment [12] it was over 8 µg/mL. The MIC is under 0.25 µg/mL in [13]; under 0.25 µg/mL in [14]; under 0.25 µg/mL in experiment [15]; over 8 µg/mL in experiment [16]; under 0.25 µg/mL in [17]; over 8 µg/mL in [18]. In experiment [19], this compound showed an MIC of under 0.25 µg/mL.

As to `NCC[C@H](O)C(=O)N[C@@H]1C[C@H](N)[C@@H](O[C@H]2O[C@H](CN)[C@@H](O)[C@H](O)[C@H]2O)[C@H](O)[C@H]1O[C@H]1O[C@H](CO)[C@@H](O)[C@H](N)[C@H]1O` [AMIKACIN], the MIC is 32 µg/mL (≈ 54.6 µM) in experiment [2]; under 2 µg/mL in experiment [3]; under 2 µg/mL in experiment [4]; 16 µg/mL (≈ 27.3 µM) in experiment [5]; under 1 µg/mL in [1]; 4 µg/mL (≈ 6.83 µM) in [6]. The MIC is over 64 µg/mL in experiment [7]; 16 µg/mL (≈ 27.3 µM) in [8]; 8 µg/mL (≈ 13.7 µM) in experiment [9]; over 64 µg/mL in experiment [10]; under 2 µg/mL in [11]; 8 µg/mL (≈ 13.7 µM) in [12]. In addition, the MIC in [13] is over 64 µg/mL; in experiment [14], under 2 µg/mL; in experiment [15], 16 µg/mL (≈ 27.3 µM); in [16], 16 µg/mL (≈ 27.3 µM); in experiment [17] it was 16 µg/mL (≈ 27.3 µM); in experiment [18] it was 32 µg/mL (≈ 54.6 µM). The same compound displayed an MIC in experiment [19] of over 64 µg/mL.

The compound `O=C(O)c1cn(C2CC2)c2cc(N3CCNCC3)c(F)cc2c1=O` [CIPROFLOXACIN] came in with a minimal inhibitory concentration (MIC) in experiment [1] of under 0.25 µg/mL.

As for `CC(C)(O/N=C(\C(=O)N[C@@H]1C(=O)N2C(C(=O)[O-])=C(C[n+]3ccccc3)CS[C@H]12)c1csc(N)n1)C(=O)O` [CEFTAZIDIME], the MIC is over 64 µg/mL in [2]; 16 µg/mL (≈ 29.3 µM) in [3]; over 64 µg/mL in [4]; 4 µg/mL (≈ 7.32 µM) in experiment [5]; under 0.25 µg/mL in experiment [1]; 4 µg/mL (≈ 7.32 µM) in [6]. The MIC in experiment [7] was over 64 µg/mL; in [8] it was 16 µg/mL (≈ 29.3 µM); in [9] it was 16 µg/mL (≈ 29.3 µM); in experiment [10] it was 16 µg/mL (≈ 29.3 µM); in experiment [11] it was 16 µg/mL (≈ 29.3 µM); in experiment [12] it was over 64 µg/mL. Also, the MIC in [13] was 16 µg/mL (≈ 29.3 µM); in [14], 16 µg/mL (≈ 29.3 µM); in [15] it was 16 µg/mL (≈ 29.3 µM); in [16], 4 µg/mL (≈ 7.32 µM); in [17], over 64 µg/mL; in experiment [18], over 64 µg/mL. Moreover, the MIC in experiment [19] was 16 µg/mL (≈ 29.3 µM).

Take `CO/N=C(\C(=O)N[C@@H]1C(=O)N2C(C(=O)O)=C(CSc3nc(=O)c(O)nn3C)CS[C@H]12)c1csc(N)n1` [CEFTRIAXONE]: the MIC in experiment [2] is over 64 µg/mL; in experiment [3], 16 µg/mL (≈ 28.9 µM); in experiment [4] it was 32 µg/mL (≈ 57.7 µM); in [5], over 64 µg/mL; in [1] it was under 0.25 µg/mL; in [6], over 64 µg/mL. The MIC in experiment [7] is over 64 µg/mL; in experiment [8], 16 µg/mL (≈ 28.9 µM); in experiment [9], 32 µg/mL (≈ 57.7 µM); in experiment [10], over 64 µg/mL; in experiment [11], 8 µg/mL (≈ 14.4 µM); in experiment [12], over 64 µg/mL. Also, the minimum inhibitory concentration (MIC) in experiment [13] was 8 µg/mL (≈ 14.4 µM); in experiment [14], over 64 µg/mL; in [15], 8 µg/mL (≈ 14.4 µM); in experiment [16], over 64 µg/mL; in experiment [17] it was 8 µg/mL (≈ 14.4 µM); in experiment [18] it was over 64 µg/mL. Also, inhibition of growth in [19] (MIC) required 8 µg/mL (≈ 14.4 µM).

`C[C@H]1[C@H](NC(=O)/C(=N\OC(C)(C)C(=O)O)c2csc(N)n2)C(=O)N1S(=O)(=O)O` [AZTREONAM] gave an MIC in experiment [1] of under 1 µg/mL.
